Reference: article PMC4310013 (Chemical Science, 2014)
“Also recorded” adds a separate entry of the source.

Assays:
[1] = Pharmacokinetic studies in C57BL/6 mice; type: in vivo; settings: male, C57BL/6, mouse, brain, intraperitoneal
[2] = Brain tissue binding assay; type: in vitro ADME
[3] = system: mouse forebrain primary neuronal cultures; assay: Neuronal histone acetylation assay; type: cell-based; settings: 10 μM, 24 h, relative to vehicle
Procedure, shortened: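 Primary mouse forebrain neurons were treated on culture day 13 for 24 h at 10 μM, then formaldehyde-fixed. They were stained with anti-AcH3K9 or anti-AcH4K12 and a green fluorescent secondary, and fluorescence was read by microcytometer. Read-out was the percentage of cells above a baseline threshold set in DMSO-treated cells. Two experiments in triplicate from separate dissections and cultures.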

[4] = system: wild-type male C57BL/6 mice; assay: Tolerability on daily dosing in wild-type mice; type: in vivo, mouse; settings: 30 mg/kg daily for 10 consecutive days
[5] = system: CK-p25 mice; assay: Context-dependent fear conditioning in CK-p25 mice; type: in vivo, mouse; settings: 1 mg/kg i.p. daily for 10 days
Procedure, shortened: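 CK-p25 male mice induced at 3 months of age for 6 weeks for forebrain p25 expression; p25-lacking heterozygous littermates as controls. Test compound in 5% DMSO, then 30% Cremophor/65% saline, given i.p. daily for 10 days before behaviour; vehicle without compound. Training: 3 min habituation, two 2 s 0.8 mA shocks 30 s apart, 15 s more. Freezing scored on 3 min context re-exposure 24 h later. Mean ± SEM; ANOVA/Tukey or one-tailed t test.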

[6] = system: CK-p25 mice; assay: Tolerability on daily dosing in CK-p25 mice; type: in vivo, mouse
Procedure, shortened: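 Induced CK-p25 mice were given test compound i.p. daily for 10 days, dissolved in 5% DMSO then diluted in 30% Cremophor/65% physiological saline and prepared immediately before injection. Mortality and toxicity were noted over the treatment period.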

[7] = system: hippocampal CA1 neurons of CK-p25 mice; assay: Immunohistochemistry of H4K12 acetylation in hippocampal CA1 neurons; type: in vivo, mouse; settings: after 10 day treatment, compared to vehicle treated group
Procedure, shortened: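 Hippocampal tissue from CK-p25 mice given test compound or vehicle i.p. daily for 10 days. Coronal 40 μm slices were permeabilised in 0.1% Triton X-100, blocked, and incubated overnight with acetyl-histone antibody in 0.3% Triton X-100/10% FBS in PBS. Fluorescent secondary and Hoechst nuclear stain followed. Confocal images at identical settings. Mean signal in 20–40 non-apoptotic cells per condition was scored blind. Mean ± SEM.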

| SMILES | Kp [1] | fraction unbound [2] | AcH3K9 acetylation change [3] | AcH4K12 acetylation change [3] | toxicity [4] | contextual fear conditioning, freezing [5] | toxicity ([6]; 1 mg/kg, CK-p25 mice) | mortality ([6]; 10 mg/kg, over 10 day treatment, single study, unknown cause) | H4K12 acetylation in hippocampal CA1 neurons [7] |
| --- | --- | --- | --- | --- | --- | --- | --- | --- | --- |
| CC(=O)NC1CCN(C(=O)Nc2cc(-c3cccs3)ccc2N)CC1 [BRD3227] | 0.01 |  |  |  |  |  |  |  |  |
| Nc1ccc(-c2ccncc2)cc1NC(=O)N1CCCC1 [BRD6688] | 0.26 | 0.54 | significant increases | significant increases | No toxicity was observed | rescued the memory defects; also recorded: restored the freezing response to normal levels | No toxicity was observed | 5 out of 10 | increased H4K12 acetylation |
